Bioassay records: PubChem, several laboratories
The entries come from a sample that favours hits as a whole.
CHOP UPR activ – activators of apoptotic arm of unfolded protein response (CHOP). CHO-CHOP luciferase reporter, UPR activation, luminescence; percent of tunicamycin response over DMSO baseline. activation, % at 10 µM. actives 0.34% (n = 330,000);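 active = at 10 µM dose, activation of 40% or more, normalized to positive control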
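measured by = luciferase luminescence | assay system = CHO-CHOP cells, stable luciferase reporter of PERK-eIF2a-CHOP signalling | amount = 500 reporter cells seeded per well | timing = 6 h compound exposure at 37 °C after overnight seeding | controls = positive tunicamycin 10 µg/mL, negative DMSO alone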
VLA-4 inh – inhibition in a human VLA-4 binding assay. VLA-4 expressing cells, ligand binding flow cytometry. actives 0.2% (n = 330,000). inhibition, % (about 7 µM as worked out from the volumes in the protocol). P13612; in the data active = inhibition above about 50%
Target sequence (P13612 whole entry, looked up): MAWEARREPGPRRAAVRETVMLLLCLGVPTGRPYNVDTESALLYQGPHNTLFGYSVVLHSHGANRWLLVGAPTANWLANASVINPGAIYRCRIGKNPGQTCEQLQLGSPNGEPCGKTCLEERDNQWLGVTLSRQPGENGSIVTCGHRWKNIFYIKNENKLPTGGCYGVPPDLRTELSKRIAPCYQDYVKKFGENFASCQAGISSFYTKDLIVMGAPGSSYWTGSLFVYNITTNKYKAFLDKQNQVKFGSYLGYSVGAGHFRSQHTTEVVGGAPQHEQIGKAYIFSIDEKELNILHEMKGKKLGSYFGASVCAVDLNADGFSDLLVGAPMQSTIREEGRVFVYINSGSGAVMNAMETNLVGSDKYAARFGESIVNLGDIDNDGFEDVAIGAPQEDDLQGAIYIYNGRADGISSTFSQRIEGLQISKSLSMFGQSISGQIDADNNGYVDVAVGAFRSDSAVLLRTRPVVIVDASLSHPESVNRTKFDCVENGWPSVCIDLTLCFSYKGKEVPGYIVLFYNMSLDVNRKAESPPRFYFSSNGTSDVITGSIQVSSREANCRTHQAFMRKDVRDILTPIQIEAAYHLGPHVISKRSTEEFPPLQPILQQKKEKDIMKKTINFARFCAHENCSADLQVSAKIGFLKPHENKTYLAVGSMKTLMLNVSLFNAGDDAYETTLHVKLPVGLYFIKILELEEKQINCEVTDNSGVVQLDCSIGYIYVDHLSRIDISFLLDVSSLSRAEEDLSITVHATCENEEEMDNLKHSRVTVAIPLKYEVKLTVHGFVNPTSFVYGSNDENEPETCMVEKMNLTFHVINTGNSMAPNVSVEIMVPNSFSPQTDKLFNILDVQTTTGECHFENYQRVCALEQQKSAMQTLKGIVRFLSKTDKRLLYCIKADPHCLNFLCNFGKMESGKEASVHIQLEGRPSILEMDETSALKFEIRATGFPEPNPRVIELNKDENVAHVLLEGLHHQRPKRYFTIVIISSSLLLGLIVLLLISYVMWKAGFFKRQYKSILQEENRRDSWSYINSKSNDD
XBP1 UPR activ – adaptive UPR (XBP1) activation | activation, % at 20 µM | actives 0.33% (n = 330,000) | CHO-XBP1 luciferase reporter, IRE1-XBP1 UPR activation, luminescence; percent of tunicamycin response, DMSO as zero | AID 463104;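 active = versus positive control, 20 µM dose yields 30% or more activation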
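Test system: CHO-XBP1 luciferase reporter cells | Buffer or medium: Serum-containing F12 medium, 10% FBS | Schedule: 6 h compound exposure at 37 °C, 5% CO2 | Detection: Steady-Glo luciferase glow luminescence, 10 min after reagent addition | Read-out basis: Activation, % of tunicamycin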
CHOP inhibitor – inhibitors of CHOP induction in ER stress response | CHO-K1 CHOP-promoter luciferase, tunicamycin-induced, 15-18 h | inhibition, % at 10 µM | actives 3.8% (n = 220,000) | AID 2732;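 active = compounds that reduced the stress-induced luciferase reporter signal by more than about 70% of percent inhibition, limit read from the data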
B2AR ag – human beta-2 adrenergic receptor agonism by FAP; P07550; Am2.2-beta2AR cells, FAP receptor internalization, flow cytometry; response, % (no concentration beside the values); actives 0.43% (n = 340,000); AID 504454;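 active = response above a set limit, near 3 SD of response in nonfluorescent compounds, cut at about 42% in these data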
A number is an active result.

How did Oc1c(C(c2ccco2)N2CCN(C(c3ccccc3)c3ccccc3)CC2)sc2ncnn12 (stereo unspecified) do in these assays?
CHOP UPR activ: inactive; VLA-4 inh: inactive; XBP1 UPR activ: inactive; CHOP inhibitor: 95; B2AR ag: inactive

Results for CCN(CC(=O)Nc1c(F)cccc1F)C(=O)c1nc2nccc(C)n2n1 ?
CHOP UPR activ: inactive; VLA-4 inh: inactive; XBP1 UPR activ: inactive; B2AR ag: inactive

How did CC(C)(C)c1cc(OC(=O)c2ccncc2)ccc1O do in these assays?
CHOP UPR activ: inactive; VLA-4 inh: inactive; XBP1 UPR activ: inactive; CHOP inhibitor: inactive; B2AR ag: inactive

Results for CC(C)Cn1c([N+](=O)[O-])nc2c1c(=O)[nH]c(=O)n2C ?
CHOP UPR activ: inactive; VLA-4 inh: inactive; XBP1 UPR activ: inactive; CHOP inhibitor: inactive; B2AR ag: inactive

What do the screens show for `COc1ccc(-c2c(C(F)(F)F)oc3cc(OCC(=O)Nc4ccccc4C(F)(F)F)ccc3c2=O)cc1OC`?
VLA-4 inh: inactive; CHOP inhibitor: 91; B2AR ag: inactive

Results for Cc1ccccc1NC(=O)Cc1nc(COC(=O)CC(C)c2ccccc2)cs1 (stereo unspecified) ?
CHOP UPR activ: inactive; XBP1 UPR activ: inactive; B2AR ag: inactive

What do the screens show for `CCc1ccccc1N1CCN(S(=O)(=O)c2ccc(F)c(C)c2)CC1`?
CHOP UPR activ: inactive; VLA-4 inh: inactive; XBP1 UPR activ: inactive; CHOP inhibitor: 74; B2AR ag: inactive

What do the screens show for `C=CCN1C(=O)/C(=C/c2ccsc2)SC1=S`?
CHOP UPR activ: inactive; VLA-4 inh: inactive; XBP1 UPR activ: inactive; CHOP inhibitor: inactive; B2AR ag: 44

What do the screens show for `O=c1[nH]nc(Cc2ccc(Cl)cc2Cl)c2ccccc12`?
CHOP UPR activ: inactive; VLA-4 inh: inactive; XBP1 UPR activ: inactive; CHOP inhibitor: 79.6; B2AR ag: inactive

What do the screens show for `O=C(/C=C/c1ccc(Cl)cc1)N(c1ccccn1)C1CCCCC1`?
CHOP UPR activ: inactive; VLA-4 inh: inactive; XBP1 UPR activ: inactive; CHOP inhibitor: 70; B2AR ag: inactive

Results for C/C(=N\NC(=O)C(N)=O)c1ccc(OC(F)F)cc1 ?
CHOP UPR activ: inactive; VLA-4 inh: inactive; XBP1 UPR activ: inactive; CHOP inhibitor: inactive; B2AR ag: inactive

How did Cc1ccc2nc(NC(=O)CSCC(=O)OCC(=O)c3ccccc3)sc2c1 do in these assays?
VLA-4 inh: inactive; CHOP inhibitor: 71.5; B2AR ag: inactive

Results for C#CC(N)CCC(=O)O (stereo unspecified) ?
CHOP inhibitor: inactive

How did COc1ccc(Oc2ccc(/C=C/C(=O)c3ccc(O)cc3)cc2[N+](=O)[O-])cc1 do in these assays?
CHOP UPR activ: inactive; VLA-4 inh: inactive; XBP1 UPR activ: inactive; CHOP inhibitor: 86; B2AR ag: inactive

What do the screens show for `Nc1ccc2oc(-c3cccc4ccccc34)nc2c1`?
CHOP UPR activ: inactive; VLA-4 inh: inactive; XBP1 UPR activ: inactive; CHOP inhibitor: 81.3; B2AR ag: inactive

How did O=C(CNC(=O)c1ccc2c(c1)S(=O)(=O)N=C1CCCCCN12)Nc1ccc(F)c(F)c1 do in these assays?
CHOP UPR activ: inactive; VLA-4 inh: inactive; XBP1 UPR activ: inactive; B2AR ag: inactive

How did Cc1ccc(C(=O)N2CCN(c3ncccn3)CC2)cc1NC1=NC2CS(=O)(=O)CC2S1 (stereo unspecified) do in these assays?
CHOP UPR activ: inactive; VLA-4 inh: inactive; XBP1 UPR activ: inactive; B2AR ag: inactive

Results for Cc1cc(C(=O)NC(=S)Nc2cccc(NC(=O)C(C)C)c2)ccc1[N+](=O)[O-] ?
CHOP UPR activ: inactive; VLA-4 inh: inactive; XBP1 UPR activ: inactive; CHOP inhibitor: 81; B2AR ag: inactive

How did COc1ccc(NS(=O)(=O)c2ccc3c(c2)Cc2ccccc2-3)cn1 do in these assays?
CHOP UPR activ: inactive; VLA-4 inh: inactive; XBP1 UPR activ: inactive; CHOP inhibitor: 95.0; B2AR ag: inactive

Results for CCOc1ccc(NC(=O)CN(C)C(=O)CCNC(=O)c2ccco2)cc1OCC ?
CHOP UPR activ: inactive; VLA-4 inh: inactive; XBP1 UPR activ: inactive; B2AR ag: inactive

How did CC(=O)N(/N=C/c1cccc(C)c1)c1nc(-c2ccc(Br)cc2)cs1 do in these assays?
CHOP UPR activ: inactive; VLA-4 inh: inactive; XBP1 UPR activ: inactive; CHOP inhibitor: 95.2; B2AR ag: inactive

What do the screens show for `Cc1ncc(N=Nc2ccccc2Cl)c(-c2ccccc2)n1`?
CHOP UPR activ: inactive; VLA-4 inh: inactive; XBP1 UPR activ: inactive; CHOP inhibitor: inactive; B2AR ag: inactive

How did Cc1ccc(S(=O)(=O)NCCNC(=O)c2ccc(C)nc2)cc1 do in these assays?
CHOP UPR activ: inactive; VLA-4 inh: inactive; XBP1 UPR activ: inactive; B2AR ag: inactive

What do the screens show for `O=c1c2nncn2c2cccnc2n1CCNc1ncc(C(F)(F)F)cc1Cl`?
CHOP UPR activ: inactive; VLA-4 inh: inactive; XBP1 UPR activ: inactive; CHOP inhibitor: inactive; B2AR ag: inactive

How did CC1=NN(C(N)=S)C(=O)C1N=Nc1ccc(O)cc1 (stereo unspecified) do in these assays?
CHOP UPR activ: inactive; XBP1 UPR activ: inactive; CHOP inhibitor: inactive; B2AR ag: inactive

How did Cc1ccc(-c2csc(NC(=S)NC(=O)c3cccs3)n2)cc1 do in these assays?
CHOP UPR activ: inactive; VLA-4 inh: inactive; XBP1 UPR activ: inactive; CHOP inhibitor: inactive; B2AR ag: inactive

How did Cc1ccsc1C(=O)N1CCCC(CO)(Cc2ccccc2)C1 (stereo unspecified) do in these assays?
CHOP UPR activ: inactive; VLA-4 inh: inactive; XBP1 UPR activ: inactive; B2AR ag: inactive

Results for CCOC(=O)C1=C(C)NC(=O)C(C#N)C1c1ccco1 (stereo unspecified) ?
CHOP UPR activ: inactive; VLA-4 inh: inactive; XBP1 UPR activ: inactive; CHOP inhibitor: 70.5; B2AR ag: inactive

Results for N#C/C(=C\c1cn[nH]c1-c1ccc(Cl)cc1)C(=O)NC1CC1 ?
CHOP UPR activ: inactive; VLA-4 inh: inactive; XBP1 UPR activ: inactive; CHOP inhibitor: inactive; B2AR ag: inactive

What do the screens show for `C=CCC[C@@H](Cc1ccc(F)cc1)C(=O)OC[C@@H](NC(=O)[C@@H](CC=C)CC(=O)N(CCO)Cc1ccccc1)c1ccccc1`?
CHOP UPR activ: inactive; VLA-4 inh: inactive; XBP1 UPR activ: inactive; B2AR ag: inactive

What do the screens show for `Nc1c(S(=O)(=O)c2cccs2)c2nc3ccccc3nc2n1/N=C/c1cccc(O)c1`?
CHOP UPR activ: inactive; VLA-4 inh: inactive; XBP1 UPR activ: inactive; CHOP inhibitor: 89; B2AR ag: inactive

Results for O=c1c2nncn2c2cc(C(F)(F)F)ccc2n1CCNc1ncc(C(F)(F)F)cc1Cl ?
CHOP UPR activ: inactive; VLA-4 inh: inactive; XBP1 UPR activ: inactive; CHOP inhibitor: 85; B2AR ag: inactive

What do the screens show for `O=C(COC(=O)c1cn(-c2ccccc2)nc1-c1ccc(F)cc1)Nc1ncc(Cl)cc1Cl`?
CHOP UPR activ: inactive; VLA-4 inh: inactive; XBP1 UPR activ: inactive; CHOP inhibitor: inactive; B2AR ag: inactive

Results for CN(C)c1cccc(C(=O)NNC(=O)CN2C(=O)C3CC=CCC3C2=O)c1 (stereo unspecified) ?
CHOP UPR activ: inactive; VLA-4 inh: inactive; XBP1 UPR activ: inactive; B2AR ag: inactive
